For assay [1], the species on record is Mus musculus. Kind of assay: Competitive inhibition of PI3K in C57BL/6 mouse T cells assessed as decrease in Akt phosphorylation at 100 uM after 1 to 3 hrs by Western blot analysis. In kind it is cell-based. The gist of the method: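 Growing activated T cells, not starved of IL-2, exposed to 100 µM compound or DMSO vehicle for the indicated times. Phospho-Akt detected by Western blot, actin as loading control. Three independent experiments.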
For orientation: Immunoblotting shows a protein as a band on a membrane.

The species named for assay [2] is Mus musculus. The assay is described as follows: Inhibition of PI3K in C57BL/6 mouse T cells assessed as decrease in Akt phosphorylation at <10 uM after 1 hr by Western blot analysis. Type of assay: cell-based.
Assay [3] has as its system T-cell. Kind of assay: Cytotoxicity against C57BL/6 mouse T cells assessed as reduction in cell viability at 100 uM after 24 hrs by trypan blue assay. Type of assay: functional, cell-based. A digest of the protocol:
(§1)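 Activated T cells in growth (not IL-2 starved) culture, duplicate samples, given DMSO vehicle or compound at the indicated doses. Followed over 24 h. At set time points, cells counted for proliferation and viability scored by trypan blue exclusion.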

The species named for assay [4] is Mus musculus. Kind of assay: Inhibition of PI3K in C57BL/6 mouse IL2 starved T cells assessed as decrease in IL-2 restimulated Akt phosphorylation at 100 uM preincubated for 30 mins followed by recombinant human IL-2 addition measured after 1 to 3 hrs by Western blot analysis. The gist of the method:
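Activated T cells deprived of IL-2 overnight, pretreated 30 min with 100 µM compound or DMSO vehicle, then stimulated with 1000 U/mL recombinant human IL-2 for the indicated times. Phospho-Akt detected by Western blot, actin as loading control. Three independent experiments.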

Assay [5] deals with T-cell. Kind of assay: Antiproliferative activity against C57BL/6 mouse T cells at […] after 18 hrs by trypan blue assay. In kind it is functional, cell-based. The gist of the method: as §1

Calls of active or inactive are those of the source. No cut-off for these calls is given here.

Consider `CC(C)[C@@H]1CC(=O)c2coc3c2[C@H]1C[C@@H](C)C3=O`, for which the inhibition result in assay [1] and in assay [4] was “Active” throughout. Besides, the inhibition entry in assay [2] was “inactive”. For the same compound, the result in assay [3] and in assay [5] was Active.

(Values after ChEMBL document CHEMBL4020794, “Inhibition of phosphatidylinositol-3-kinase by the furanosesquiterpenoid hibiscone C” (Bioorg Med Chem Lett, 2017).)
